Publication PMC7680388 (Cell chemical biology, 2020)

Assays:
SK-MEL-5 cells = format: cell-based, Homo sapiens; conditions: endogenous Rpn13 depleted by UTR siRNA; Fig. 6E
Summary of the method: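 SK-MEL-5 endogenous Rpn13 was depleted with UTR-targeting siRNA (50 nM) for 24 h. Cells at 70–80% confluency were then transfected with 2 μg wild-type or Q337A/Q338A FLAG-Rpn13 plasmid (Omnifect) per 6-well. Test compound was given at graded concentrations for 24 h. CellTiter-Glo 2.0 luminescence was normalized to vehicle, in technical triplicate and biological duplicate, with SD reported.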

Uch37 = target: T1, Uch37 (Homo sapiens, UniProt Q9Y5K5); conditions: ref VanderLinden et al., 2015; cited from earlier work
T1 sequence (Q9Y5K5 1-329): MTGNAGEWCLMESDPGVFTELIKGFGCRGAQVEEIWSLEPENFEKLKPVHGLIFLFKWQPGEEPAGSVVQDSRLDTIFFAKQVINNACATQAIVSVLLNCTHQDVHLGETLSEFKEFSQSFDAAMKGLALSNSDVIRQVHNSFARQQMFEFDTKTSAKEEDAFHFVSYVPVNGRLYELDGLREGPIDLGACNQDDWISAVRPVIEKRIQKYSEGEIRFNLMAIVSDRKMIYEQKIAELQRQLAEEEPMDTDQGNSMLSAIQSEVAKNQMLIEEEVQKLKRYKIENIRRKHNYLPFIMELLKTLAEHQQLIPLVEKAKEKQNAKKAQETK

Rpn13-Uch37 interaction = conditions: ref VanderLinden et al., 2015; cited from earlier work

B1: Rpn13Q337A/Q338A: Rpn13 double mutant defective in Uch37 activation, FLAG-tagged, expressed from plasmid (protein, UniProt Q16186 2-407, looked up, variant Q337A Q338A)
Proteasomal ubiquitin …: TTSGALFPSLVPGSRGASNKYLVEFRAGKMSLKGTTVTPDKRKGLVYIQQTDDSLIHFCWKDRTSGNVEDDLIIFPDDCEFKRVPQCPSGRVYVLKFKAGSKRLFFWMQEPKTDQDEEHCRKVNEYLNNPPMPGALGASGSSGHELSALGGEGGLQSLLGNMSHSQLMQLIGPAGLGGLGGLGALTGPGLASLLGSSGPPGSSSSSSSRSQSAAVTPSSTTSSTRATPAPSAPAAASATSPSPAPSSGNGASTAASPTQPIQLSDLQSILATMNVPAGPAGGQQVDLASVLTPEIMAPILANADVQERLLPYLPSGESLPQTADEIQNTLTSPQFAAALGMFSAALASGQLGPLMCQFGLPAEAVEAANKGDVEAFAKAMQNNAKPEQKEGDTKDKKDEEEDMSLD
modifications: FLAG tag
viability upon expression of Rpn13 double mutant (SK-MEL-5 cells): no significant effect on viability
stimulation of Uch37 relative to wild-type Rpn13 (Uch37): about 30%
effect of mutations on physical interaction with Uch37 (Rpn13-Uch37 interaction): the mutations do not affect the physical interaction of the two proteins
